How the values were obtained:
Cathepsin K [1] = biological target: T1, Cathepsin K (Homo sapiens, UniProt P43235); assay: Inhibition of Human cathepsin K
T1 sequence (P43235 whole entry): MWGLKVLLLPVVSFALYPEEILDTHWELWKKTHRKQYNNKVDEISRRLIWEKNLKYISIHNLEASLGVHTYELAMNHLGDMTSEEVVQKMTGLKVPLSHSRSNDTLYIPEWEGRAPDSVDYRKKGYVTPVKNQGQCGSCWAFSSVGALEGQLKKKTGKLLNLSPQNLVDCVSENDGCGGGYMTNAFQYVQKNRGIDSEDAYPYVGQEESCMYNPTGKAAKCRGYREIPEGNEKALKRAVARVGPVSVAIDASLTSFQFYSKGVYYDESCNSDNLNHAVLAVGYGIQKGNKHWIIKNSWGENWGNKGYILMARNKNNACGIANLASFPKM

Cathepsin B = Cathepsin B (Homo sapiens, UniProt P07858); assay: Inhibitory activity against Human cathepsin B
Cathepsin S = Cathepsin S (Homo sapiens, UniProt P25774); assay: Inhibitory activity against Human cathepsin S
Chain of Cathepsin S (P25774 whole entry): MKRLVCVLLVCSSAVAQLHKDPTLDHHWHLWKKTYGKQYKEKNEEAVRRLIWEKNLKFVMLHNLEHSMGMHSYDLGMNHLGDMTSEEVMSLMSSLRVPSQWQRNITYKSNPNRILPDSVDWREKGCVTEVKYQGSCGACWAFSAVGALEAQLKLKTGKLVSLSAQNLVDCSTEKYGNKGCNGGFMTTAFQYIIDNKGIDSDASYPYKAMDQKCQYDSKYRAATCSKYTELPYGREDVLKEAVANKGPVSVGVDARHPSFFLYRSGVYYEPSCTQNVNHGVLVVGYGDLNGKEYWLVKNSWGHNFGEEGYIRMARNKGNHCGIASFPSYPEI

[2] = Bioavailability in rat (Sprague-Dawley) (male); type: ADME, organism-based; details: in vivo
Procedure, shortened: (§1)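 Crossover in rats over 2 study days, 2 days apart: 30-min IV infusion on day 1, oral bolus gavage in the same animals on day 2. Blood taken from lateral tail vein, plasma by centrifugation, drug quantified by LC/MS/MS (LLOQ 5–10 ng/mL). PK parameters from plasma concentration–time data by standard analysis.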

[3] = plasma clearance in male Sprague-Dawley rat; type: ADME, organism-based; procedure, shortened: as §1
[4] = half life period in male Sprague-Dawley rat; type: ADME, organism-based; details: in vivo; procedure, shortened: as §1
[5] = Volume of distribution in male Sprague-Dawley rat; type: ADME, organism-based; details: in vivo, read-out: Vdss; procedure, shortened: as §1
Procathepsin L = Procathepsin L (Homo sapiens, UniProt P07711); assay: Inhibitory activity against Human cathepsin L
Chain of Procathepsin L (P07711 whole entry): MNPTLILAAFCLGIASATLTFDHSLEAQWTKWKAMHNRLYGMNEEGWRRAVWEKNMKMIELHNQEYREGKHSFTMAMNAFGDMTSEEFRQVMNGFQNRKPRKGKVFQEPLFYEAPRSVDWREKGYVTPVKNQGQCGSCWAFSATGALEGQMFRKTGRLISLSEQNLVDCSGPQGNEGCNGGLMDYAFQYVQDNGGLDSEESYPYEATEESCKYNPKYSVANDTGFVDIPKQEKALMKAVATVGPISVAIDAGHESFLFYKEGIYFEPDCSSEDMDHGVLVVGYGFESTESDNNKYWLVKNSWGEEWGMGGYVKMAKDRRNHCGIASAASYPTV

Cathepsin K [6] = biological target: T1, Cathepsin K; assay: In vitro IC50 value was measured using in situ cytochem assay.
Cathepsin K [7] = biological target: T2, Cathepsin K (Rattus norvegicus, UniProt O35186); assay: Inhibitory activity against Rat cathepsin K
T2 sequence (O35186 whole entry): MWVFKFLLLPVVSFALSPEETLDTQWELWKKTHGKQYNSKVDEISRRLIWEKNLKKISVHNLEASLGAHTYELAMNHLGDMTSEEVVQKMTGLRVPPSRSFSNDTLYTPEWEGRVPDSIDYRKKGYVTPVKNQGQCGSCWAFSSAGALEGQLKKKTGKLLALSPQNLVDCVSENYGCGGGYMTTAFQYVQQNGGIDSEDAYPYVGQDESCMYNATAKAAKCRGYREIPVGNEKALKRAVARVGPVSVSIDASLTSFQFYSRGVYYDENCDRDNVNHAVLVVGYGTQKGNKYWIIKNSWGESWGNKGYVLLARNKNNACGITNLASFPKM

[8] = volume distribution in male Sprague-Dawley rat; type: ADME, organism-based; details: in vivo, read-out: Vdss; procedure, shortened: as §1

SMILES	Ki (Cathepsin K [1]) [nM]	Ki (Cathepsin B) [nM]	Ki (Cathepsin S) [nM]	bioavailability [2] [%]	clearance [3] [mL/min/kg]	half-life [4] [min]	other results
CC(C)C[C@H](NC(=O)OCc1ccccc1)C(=O)N1CCC(NC(=O)[C@@H](CC(C)C)NC(=O)OCc2ccccc2)C(=O)C1 (stereo partly drawn)	2.6	440	–	–	–	–	–
CC(C)C[C@H](NC(=O)OCc1ccccc1)C(=O)NCC(=O)CNC(=O)[C@H](CC(C)C)NC(=O)OCc1ccccc1	–	–	890	–	–	–	–
CC(C)C[C@H](NC(=O)c1cc2cc(OCCN3CCOCC3)ccc2o1)C(=O)N[C@H]1CCCN(C(=O)Cc2cccc(-c3ccccn3)c2)CC1=O	0.0048	100	14	2.1	39.7	338	Vd [5]: 1.29 L/kg; Ki (Procathepsin L): 0.49 nM; IC50 (Cathepsin K [6]): 30 nM; Ki (Cathepsin K [7]): 4.8 nM
CC(C)C[C@H](NC(=O)OCc1ccccc1)C(=O)N[C@@H]1CCCN(C(=O)[C@H](CC(C)C)NC(=O)OCc2ccccc2)CC1=O	15	–	97	–	–	–	Ki (Procathepsin L): 290 nM
CC(C)C[C@H](NC(=O)c1cc2ccccc2o1)C(=O)N[C@H]1CCCN(S(=O)(=O)c2ccccn2)CC1=O	–	500	–	42.1	49.2	29.8	Vd [5]: 1.86 L/kg; Ki (Procathepsin L): 2.2 nM; Ki (Cathepsin K [7]): 60 nM
CC(C)C[C@H](NC(=O)c1cc2ccccc2o1)C(=O)NC1CCCN(S(=O)(=O)c2ccccn2)CC1O (stereo partly drawn)	> 1000	–	–	–	–	–	–
CC(C)C[C@H](NC(=O)OCc1ccccc1)C(=O)N1CC(=O)C(NC(=O)[C@@H](CC(C)C)NC(=O)OCc2ccccc2)C1 (stereo partly drawn)	2.3	> 1000	–	–	–	–	–
CC(C)C[C@H](NC(=O)c1cc2cc(OCCN3CCOCC3)ccc2o1)C(=O)N[C@@H]1CCCN(C(=O)Cc2cccc(-c3ccccn3)c2)CC1=O	4.7	–	–	–	–	–	–
CC(C)C[C@H](NC(=O)c1cc2ccccc2o1)C(=O)NCC(=O)CNS(=O)(=O)c1ccccn1	1.6	–	–	3.3	33.1	27	Vd [8]: 0.65 L/kg
CC(C)C[C@H](NC(=O)OCc1ccccc1)C(=O)N1CCCC(NC(=O)[C@@H](CC(C)C)NC(=O)OCc2ccccc2)C(=O)C1 (stereo partly drawn)	30	–	–	–	–	–	–
CC(C)C[C@H](NC(=O)c1cc2ccccc2o1)C(=O)N[C@@H](C)C(=O)CNS(=O)(=O)c1ccccn1	7.5	59	20	3.2	32.5	33.2	Vd [5]: 0.71 L/kg
CC(C)C[C@H](NC(=O)c1cc2ccccc2o1)C(=O)N[C@@H]1CCCN(S(=O)(=O)c2ccccn2)CC1=O	–	–	–	9.7	51.9	33.2	Vd [8]: 1.64 L/kg
CC(C)C[C@H](NC(=O)OCc1ccccc1)C(=O)NC1CCCN(C(=O)[C@H](CC(C)C)NC(=O)OCc2ccccc2)CC1=O (stereo partly drawn)	2	–	26	–	–	–	Ki (Procathepsin L): 47 nM
CC(C)C[C@H](NC(=O)c1cc2ccccc2o1)C(=O)N[C@@H](C)C(=O)CN(C)S(=O)(=O)c1ccccn1	670	–	–	2.5	44.6	21.5	Vd [8]: 1.15 L/kg
CC(C)C[C@H](NC(=O)c1cc2cc(OCCN3CCOCC3)ccc2o1)C(=O)NC1CCCN(C(=O)Cc2cccc(-c3ccccn3)c2)CC1O (stereo partly drawn)	54	–	–	–	–	–	–
